ChEMBL document CHEMBL3351667, “A chemical tuned strategy to develop novel irreversible EGFR-TK inhibitors with improved safety and pharmacokinetic profiles” (J Med Chem, 2014)
Each block holds one compound with its values, some of them ahead of it.

Legend:
A-431 = experiment: cells; format: functional, cell-based; details: Homo sapiens, A-431, 48 h
[1] = target: Epidermal growth factor receptor (Homo sapiens, UniProt P00533);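 further: inhibition of wild-type EGFR read out by HTRF, with a 5 min incubation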
Sequence of Epidermal growth factor receptor (Homo sapiens, UniProt P00533) (P00533 whole entry): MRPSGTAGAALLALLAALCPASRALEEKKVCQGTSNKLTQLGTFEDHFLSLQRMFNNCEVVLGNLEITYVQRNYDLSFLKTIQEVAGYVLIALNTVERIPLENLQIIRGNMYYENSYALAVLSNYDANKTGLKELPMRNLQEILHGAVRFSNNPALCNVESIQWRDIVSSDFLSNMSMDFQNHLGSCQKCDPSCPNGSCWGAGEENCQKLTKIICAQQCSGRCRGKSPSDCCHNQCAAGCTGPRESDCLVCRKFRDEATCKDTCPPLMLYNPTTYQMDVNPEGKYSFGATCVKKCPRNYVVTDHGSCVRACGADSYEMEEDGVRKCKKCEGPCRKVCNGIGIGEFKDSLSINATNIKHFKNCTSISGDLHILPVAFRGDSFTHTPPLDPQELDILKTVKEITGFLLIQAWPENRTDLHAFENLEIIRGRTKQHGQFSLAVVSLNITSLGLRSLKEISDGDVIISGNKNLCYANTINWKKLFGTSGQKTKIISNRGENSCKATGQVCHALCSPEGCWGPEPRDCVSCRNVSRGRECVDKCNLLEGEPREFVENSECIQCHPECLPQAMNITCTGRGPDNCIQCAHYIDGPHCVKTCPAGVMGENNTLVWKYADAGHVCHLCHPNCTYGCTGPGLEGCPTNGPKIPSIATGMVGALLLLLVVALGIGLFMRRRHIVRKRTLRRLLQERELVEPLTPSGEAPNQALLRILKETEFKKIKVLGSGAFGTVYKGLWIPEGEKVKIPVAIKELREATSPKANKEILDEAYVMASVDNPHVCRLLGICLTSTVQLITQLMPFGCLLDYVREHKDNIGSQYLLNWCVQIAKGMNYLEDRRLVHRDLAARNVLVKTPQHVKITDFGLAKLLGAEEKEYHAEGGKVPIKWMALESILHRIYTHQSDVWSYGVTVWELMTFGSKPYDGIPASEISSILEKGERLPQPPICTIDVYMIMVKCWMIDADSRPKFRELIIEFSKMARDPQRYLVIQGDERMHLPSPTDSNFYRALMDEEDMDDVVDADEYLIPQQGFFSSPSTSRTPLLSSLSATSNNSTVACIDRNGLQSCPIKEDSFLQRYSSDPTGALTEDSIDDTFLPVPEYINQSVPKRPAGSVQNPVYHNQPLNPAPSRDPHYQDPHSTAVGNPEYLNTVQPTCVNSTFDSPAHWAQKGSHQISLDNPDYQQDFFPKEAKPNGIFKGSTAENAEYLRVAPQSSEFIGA

NCI-H1975 [2] = experiment: cells; format: functional, cell-based; details: Homo sapiens, NCI-H1975, 48 h
[3] = Cmax in BALB/c mouse at 5 mg/kg, po after 24 hrs by LC/MS/MS method; format: ADME, organism-based; set-up: dose 5 mg/kg, route oral; details: in vivo
Mus musculus [4] = experiment: AUC (0 to infinity) in BALB/c mouse at 5 mg/kg, po after 24 hrs by LC/MS/MS method; format: ADME, organism-based, Plasma; set-up: time infinity, dose 5 mg/kg, route oral; details: in vivo, 24 h
[5] = Oral bioavailability in BALB/c mouse at 5 mg/kg after 24 hrs by LC/MS/MS method; format: ADME, organism-based; details: in vivo
Mus musculus [6] = experiment: Apparent volume of distribution in BALB/c mouse at 5 mg/kg, po after 24 hrs by LC/MS/MS method; format: ADME, organism-based; set-up: dose 5 mg/kg, route oral; details: in vivo
Mus musculus [7] = experiment: Apparent clearance in BALB/c mouse at 5 mg/kg, po after 24 hrs by LC/MS/MS method; format: ADME, organism-based; set-up: dose 5 mg/kg, route oral; details: in vivo, 24 h
[8] = Intrinsic clearance in human liver microsomes assessed per mg protein at 1 uM in presence of NADPH after 0.5 to 30 mins by LC/MS/MS method; format: ADME; details: read-out: CLH
[9] = Intrinsic clearance in mouse liver microsomes assessed per mg protein at 1 uM in presence of NADPH after 0.5 to 30 mins by LC/MS/MS method; format: ADME; details: read-out: CLH
[10] = Intrinsic clearance in monkey liver microsomes assessed per mg protein at 1 uM in presence of NADPH after 0.5 to 30 mins by LC/MS/MS method; format: ADME, Macaca mulatta; details: rhesus monkey, read-out: CLH
[11] = Intrinsic clearance in rat liver microsomes assessed per mg protein at 1 uM in presence of NADPH after 0.5 to 30 mins by LC/MS/MS method; format: ADME; details: read-out: CLH
[12] = Intrinsic clearance in dog liver microsomes assessed per mg protein at 1 uM in presence of NADPH after 0.5 to 30 mins by LC/MS/MS method; format: ADME, Canis lupus familiaris; details: read-out: CLH
hERG (KCNH2) [13] = target: T1, hERG (KCNH2) (Homo sapiens, UniProt Q12809); experiment: Inhibition of human ERG assessed as reduction in channel currents at 1 uM
T1 sequence (Q12809 whole entry): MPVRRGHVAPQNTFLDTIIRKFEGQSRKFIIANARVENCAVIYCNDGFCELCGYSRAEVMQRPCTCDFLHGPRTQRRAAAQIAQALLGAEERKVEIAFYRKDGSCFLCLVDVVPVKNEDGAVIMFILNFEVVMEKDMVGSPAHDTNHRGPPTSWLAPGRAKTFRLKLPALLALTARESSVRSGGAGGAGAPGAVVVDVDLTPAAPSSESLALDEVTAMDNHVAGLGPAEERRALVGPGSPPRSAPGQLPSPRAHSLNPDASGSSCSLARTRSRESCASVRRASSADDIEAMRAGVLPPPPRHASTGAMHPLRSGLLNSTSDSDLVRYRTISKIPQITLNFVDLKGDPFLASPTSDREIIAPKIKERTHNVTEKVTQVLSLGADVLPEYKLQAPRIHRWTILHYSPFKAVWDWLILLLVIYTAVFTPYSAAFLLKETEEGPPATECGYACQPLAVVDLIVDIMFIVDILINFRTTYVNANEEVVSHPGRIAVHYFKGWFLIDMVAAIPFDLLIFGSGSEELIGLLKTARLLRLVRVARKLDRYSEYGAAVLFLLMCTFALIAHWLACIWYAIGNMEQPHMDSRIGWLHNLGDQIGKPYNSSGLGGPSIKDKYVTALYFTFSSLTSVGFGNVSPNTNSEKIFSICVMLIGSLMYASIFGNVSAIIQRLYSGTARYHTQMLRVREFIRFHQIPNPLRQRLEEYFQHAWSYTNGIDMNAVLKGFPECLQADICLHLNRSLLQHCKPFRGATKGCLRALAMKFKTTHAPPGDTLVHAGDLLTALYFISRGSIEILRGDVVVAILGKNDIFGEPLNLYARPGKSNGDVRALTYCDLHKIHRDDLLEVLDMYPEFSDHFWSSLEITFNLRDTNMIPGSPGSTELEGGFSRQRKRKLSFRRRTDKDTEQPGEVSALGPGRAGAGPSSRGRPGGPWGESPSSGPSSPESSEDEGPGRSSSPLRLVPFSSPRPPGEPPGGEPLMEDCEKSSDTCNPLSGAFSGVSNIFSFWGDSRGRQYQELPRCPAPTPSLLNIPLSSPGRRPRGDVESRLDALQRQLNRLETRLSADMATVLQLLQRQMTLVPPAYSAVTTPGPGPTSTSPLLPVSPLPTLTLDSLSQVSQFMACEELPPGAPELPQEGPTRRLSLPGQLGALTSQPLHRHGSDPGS

hERG (KCNH2) [14] = target: T1, hERG (KCNH2); experiment: Inhibition of human ERG assessed as reduction in channel currents at 10 uM
[15] = target: Receptor tyrosine-protein kinase erbB-2 (Homo sapiens, UniProt P04626); experiment: Inhibition of wild type HER2 (unknown origin) incubated for 5 mins by HTRF assay
Sequence of Receptor tyrosine-protein kinase erbB-2 (P04626 whole entry): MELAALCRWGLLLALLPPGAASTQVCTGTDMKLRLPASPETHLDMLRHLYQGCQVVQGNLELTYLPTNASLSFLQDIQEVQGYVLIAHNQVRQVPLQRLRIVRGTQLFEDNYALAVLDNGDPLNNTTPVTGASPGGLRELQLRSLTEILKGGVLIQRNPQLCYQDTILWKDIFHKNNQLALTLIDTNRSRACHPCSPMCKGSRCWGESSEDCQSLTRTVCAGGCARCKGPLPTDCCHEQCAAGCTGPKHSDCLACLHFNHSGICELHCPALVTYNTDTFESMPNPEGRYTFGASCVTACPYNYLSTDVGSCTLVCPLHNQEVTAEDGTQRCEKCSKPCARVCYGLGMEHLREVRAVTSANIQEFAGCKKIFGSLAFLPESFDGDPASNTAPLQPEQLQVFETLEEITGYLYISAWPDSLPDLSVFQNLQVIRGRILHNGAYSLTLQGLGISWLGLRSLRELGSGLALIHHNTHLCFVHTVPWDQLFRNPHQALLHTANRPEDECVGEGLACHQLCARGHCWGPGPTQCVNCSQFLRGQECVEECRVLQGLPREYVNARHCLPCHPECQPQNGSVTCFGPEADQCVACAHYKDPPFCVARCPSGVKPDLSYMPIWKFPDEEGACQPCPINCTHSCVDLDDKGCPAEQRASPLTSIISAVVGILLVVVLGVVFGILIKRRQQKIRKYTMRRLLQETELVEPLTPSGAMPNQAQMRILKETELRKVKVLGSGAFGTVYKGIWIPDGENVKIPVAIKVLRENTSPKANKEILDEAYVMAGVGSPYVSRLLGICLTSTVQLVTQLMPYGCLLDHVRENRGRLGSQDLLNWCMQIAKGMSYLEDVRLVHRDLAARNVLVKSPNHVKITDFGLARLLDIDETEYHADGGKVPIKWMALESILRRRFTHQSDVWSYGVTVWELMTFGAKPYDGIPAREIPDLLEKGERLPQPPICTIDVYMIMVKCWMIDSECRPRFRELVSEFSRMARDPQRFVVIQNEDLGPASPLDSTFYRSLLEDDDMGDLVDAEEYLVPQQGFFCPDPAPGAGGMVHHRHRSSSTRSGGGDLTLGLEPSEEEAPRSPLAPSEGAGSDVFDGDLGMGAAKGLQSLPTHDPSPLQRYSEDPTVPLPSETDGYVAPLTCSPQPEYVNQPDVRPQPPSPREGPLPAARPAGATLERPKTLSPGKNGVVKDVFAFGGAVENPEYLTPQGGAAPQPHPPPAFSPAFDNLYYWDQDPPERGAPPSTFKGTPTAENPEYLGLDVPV

[16] = target: Epidermal growth factor receptor (Homo sapiens, UniProt P00533, T790M); format: protein assay
Sequence of Epidermal growth factor receptor (Homo sapiens, UniProt P00533, T790M) (P00533 25-1210 T790M limits assumed): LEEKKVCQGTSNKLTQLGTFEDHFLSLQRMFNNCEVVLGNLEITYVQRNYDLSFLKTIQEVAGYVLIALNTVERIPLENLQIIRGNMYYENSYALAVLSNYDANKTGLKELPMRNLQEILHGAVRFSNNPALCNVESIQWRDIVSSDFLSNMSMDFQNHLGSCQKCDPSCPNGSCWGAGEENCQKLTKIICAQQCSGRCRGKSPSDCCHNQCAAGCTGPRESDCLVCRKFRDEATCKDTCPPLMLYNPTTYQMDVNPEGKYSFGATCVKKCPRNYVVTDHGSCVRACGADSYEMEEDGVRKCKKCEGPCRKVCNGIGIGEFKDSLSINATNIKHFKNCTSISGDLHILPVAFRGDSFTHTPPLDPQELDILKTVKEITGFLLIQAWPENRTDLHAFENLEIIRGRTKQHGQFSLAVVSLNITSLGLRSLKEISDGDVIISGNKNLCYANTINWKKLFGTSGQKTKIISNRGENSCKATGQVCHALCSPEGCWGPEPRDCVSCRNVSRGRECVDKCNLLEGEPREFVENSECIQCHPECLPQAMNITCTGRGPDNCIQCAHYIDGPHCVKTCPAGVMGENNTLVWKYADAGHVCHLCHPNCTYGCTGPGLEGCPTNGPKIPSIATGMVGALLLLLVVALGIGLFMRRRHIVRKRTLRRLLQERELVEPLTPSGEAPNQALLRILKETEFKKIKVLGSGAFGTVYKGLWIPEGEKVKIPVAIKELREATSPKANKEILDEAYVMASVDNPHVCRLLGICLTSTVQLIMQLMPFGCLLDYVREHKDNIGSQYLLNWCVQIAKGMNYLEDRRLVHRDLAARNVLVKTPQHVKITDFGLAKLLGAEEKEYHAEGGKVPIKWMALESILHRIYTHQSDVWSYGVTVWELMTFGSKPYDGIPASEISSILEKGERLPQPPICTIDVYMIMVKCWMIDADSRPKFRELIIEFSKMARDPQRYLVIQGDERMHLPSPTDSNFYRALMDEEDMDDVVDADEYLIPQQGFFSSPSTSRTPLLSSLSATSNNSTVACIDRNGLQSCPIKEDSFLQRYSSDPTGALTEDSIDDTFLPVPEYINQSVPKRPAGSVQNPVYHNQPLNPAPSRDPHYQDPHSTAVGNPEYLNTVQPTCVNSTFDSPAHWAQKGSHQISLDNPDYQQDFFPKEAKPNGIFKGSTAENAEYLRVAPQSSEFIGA

Cytochrome P450 3A4 = Cytochrome P450 3A4 (Homo sapiens, UniProt P08684); experiment: Inhibition of CYP3A4 in human hepatic microsomes after 20 mins by LC/MS/MS method; format: ADME, Liver
Mus musculus [17] = experiment: Apparent volume of distribution in BALB/c mouse at 10 mg/kg, po after 24 hrs by LC/MS/MS method; format: ADME, organism-based; set-up: dose 10 mg/kg, route oral; details: in vivo
Cytochrome P450 1A2 = target: T2, Cytochrome P450 1A2 (Homo sapiens, UniProt P05177); experiment: Inhibition of CYP1A2 in human hepatic microsomes after 20 mins by LC/MS/MS method; format: ADME, Liver
T2 sequence (P05177 whole entry): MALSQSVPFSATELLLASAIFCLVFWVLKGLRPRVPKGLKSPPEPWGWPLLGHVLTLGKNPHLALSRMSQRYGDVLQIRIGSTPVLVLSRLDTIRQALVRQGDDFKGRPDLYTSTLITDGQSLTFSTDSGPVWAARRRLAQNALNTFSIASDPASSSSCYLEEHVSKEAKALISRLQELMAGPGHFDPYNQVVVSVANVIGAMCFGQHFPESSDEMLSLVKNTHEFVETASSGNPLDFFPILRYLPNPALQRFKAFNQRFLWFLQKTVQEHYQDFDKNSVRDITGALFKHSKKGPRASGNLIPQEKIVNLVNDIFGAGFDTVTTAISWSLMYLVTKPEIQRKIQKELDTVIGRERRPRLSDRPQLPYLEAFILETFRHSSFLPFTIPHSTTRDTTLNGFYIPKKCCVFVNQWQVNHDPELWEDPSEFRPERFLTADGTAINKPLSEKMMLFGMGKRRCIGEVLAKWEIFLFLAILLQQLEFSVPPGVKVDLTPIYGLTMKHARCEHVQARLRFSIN

Cytochrome P450 2C9 = Cytochrome P450 2C9 (Homo sapiens, UniProt P11712); experiment: Inhibition of CYP2C9 in human hepatic microsomes after 20 mins by LC/MS/MS method; format: ADME, Liver
Cytochrome P450 2C19 = Cytochrome P450 2C19 (Homo sapiens, UniProt P33261); experiment: Inhibition of CYP2C19 in human hepatic microsomes after 20 mins by LC/MS/MS method; format: ADME, Liver
[18] = Ratio of drug level in brain to plasma in BALB/c mouse at 30 mg/kg, po after 6 hrs by LC/MS/MS method; format: ADME, organism-based; set-up: dose 30 mg/kg, route oral; details: read-out: BPR
How it was run: (§1)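 BALB/c mice received a single oral dose of 30 mg/kg. Drug concentrations in lung, brain and plasma were measured at multiple time points over 6 h. Mean tissue levels are expressed as a lung/plasma/brain ratio, with plasma set to 1.0.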

[19] = Ratio of drug level in lung to plasma in BALB/c mouse at 30 mg/kg, po after 6 hrs by LC/MS/MS method; format: ADME, organism-based; set-up: dose 30 mg/kg, route oral
How it was run: as §1

[20] = Cmax in BALB/c mouse at 10 mg/kg, po after 24 hrs by LC/MS/MS method; format: ADME, organism-based; set-up: dose 10 mg/kg, route oral; details: in vivo
[21] = Oral bioavailability in BALB/c mouse at 10 mg/kg after 24 hrs by LC/MS/MS method; format: ADME, organism-based; details: in vivo
Cytochrome P450 2D6 = Cytochrome P450 2D6 (Homo sapiens, UniProt P10635); experiment: Inhibition of CYP2D6 in human hepatic microsomes after 20 mins by LC/MS/MS method; format: ADME, Liver
[22] = Apparent clearance in BALB/c mouse at 10 mg/kg, po after 24 hrs by LC/MS/MS method; format: ADME, organism-based; set-up: dose 10 mg/kg, route oral; details: BALB/c, in vivo, read-out: CL(app)
NCI-H1975 [23] = experiment: Antitumor activity against human NCI-H1975 cells xenografted in nude mouse assessed as reduction in tumor growth at 30 mg/kg/day, ig relative to untreated control; format: functional; details: route intragastric
[24] = AUC (0 to infinity) in BALB/c mouse at 10 mg/kg, po after 24 hrs by LC/MS/MS method; format: ADME, organism-based, Plasma; set-up: dose 10 mg/kg, route oral, time infinity; details: BALB/c, plasma
hERG (KCNH2) [25] = target: T1, hERG (KCNH2); experiment: Inhibition of human ERG assessed as reduction in channel currents at 0.1 uM

- Cmax [3]: 90 nM
- AUC (Mus musculus [4]): 14.7 µM·min
- bioavailability [5]: 16.5%
- Vz (Mus musculus [6]): 12.2 L/kg
- CL(app) (Mus musculus [7]): 120 mL/min/kg
- IC50 (NCI-H1975 [2]): 1.01 µM
Compound: COc1cc2ncnc(Nc3ccc(F)c(Cl)c3)c2cc1NC(=O)/C(F)=C\CN1CCCCC1

- microsomal CLint at 1 µM [8]: 50 µL/min/mg
- microsomal CLint at 1 µM [9]: 5 µL/min/mg
- microsomal CLint at 1 µM [10]: 221 µL/min/mg
- microsomal CLint at 1 µM [11]: 105 µL/min/mg
- microsomal CLint at 1 µM [12]: 26 µL/min/mg
Compound: C=CC(=O)Nc1cc2c(Nc3ccc(F)c(Cl)c3)ncnc2cc1OCCCN1CCOCC1 [CANERTINIB]

- IC50 (A-431): 11.5 µM
- IC50 [15]: 1.57 µM
- IC50 (NCI-H1975 [2]): 4.37 µM
Compound: O=C(Nc1cc2c(Nc3ccc(F)c(Cl)c3)ncnc2cc1O[C@H]1CCOC1)/C(F)=C/CN1CCOCC1
- inhibition at 1 µM (hERG (KCNH2) [13]): 0.94%
- inhibition at 10 µM (hERG (KCNH2) [14]): 11.1%

- IC50 [16]: 0.0379 µM
- IC50 (A-431): 3.49 µM
- IC50 [1]: 0.0129 µM
- IC50 (NCI-H1975 [2]): 3.6 µM
Compound: CCOc1cc2ncnc(Nc3ccc(Oc4ccc(C)nc4)c(Cl)c3)c2cc1NC(=O)/C(F)=C/CN1CCCCC1

- IC50 [16]: 0.0035 µM
- IC50 (A-431): 0.75 µM
- IC50 [1]: 0.0036 µM
- IC50 (NCI-H1975 [2]): 1.19 µM
Compound: CCOc1cc2ncnc(Nc3ccc(OCC4CC4)c(Cl)c3)c2cc1NC(=O)/C(F)=C/CN(C)C

- IC50 (A-431): 5.9 µM
- IC50 [1]: 0.0095 µM
- IC50 (NCI-H1975 [2]): 2.94 µM
Compound: CCOc1cc2ncnc(Nc3ccc(Oc4ccc(C)nc4)c(Cl)c3)c2cc1NC(=O)/C(F)=C\CN(C)C

The next lines start with the compound.

Compound: COc1cc2ncnc(Nc3ccc(OCc4cccc(F)c4)c(Cl)c3)c2cc1NC(=O)/C(F)=C\CN(C)C
- IC50 (A-431): 1.69 µM
- IC50 [1]: 0.0013 µM
- IC50 (NCI-H1975 [2]): 2 µM

Compound: CCOc1cc2ncnc(Nc3ccc(OCc4ccccn4)c(Cl)c3)c2cc1NC(=O)/C(F)=C\CN(C)C
- IC50 (NCI-H1975 [2]): 1.13 µM

Compound: CCOc1cc2ncnc(Nc3ccc(OCc4ccccn4)c(Cl)c3)c2cc1NC(=O)/C(F)=C/CN(C)C
- microsomal CLint at 1 µM [8]: 27 µL/min/mg
- IC50 [16]: 0.00377 µM
- IC50 (Cytochrome P450 3A4): > 10 µM
- Vz (Mus musculus [17]): 3.94 L/kg
- IC50 (A-431): 0.34 µM
- microsomal CLint at 1 µM [9]: 47 µL/min/mg
- IC50 (Cytochrome P450 1A2): > 10 µM
- IC50 (Cytochrome P450 2C9): > 10 µM
- microsomal CLint at 1 µM [10]: 97 µL/min/mg
- IC50 (Cytochrome P450 2C19): > 10 µM
- Kp at 6 h [18]: 0.29
- Kp at 6 h [19]: 11
- inhibition at 1 µM (hERG (KCNH2) [13]): 0%
- Cmax [20]: 2660 nM
- inhibition at 10 µM (hERG (KCNH2) [14]): 3.06%
- microsomal CLint at 1 µM [11]: 33 µL/min/mg
- bioavailability [21]: 89.4%
- IC50 (Cytochrome P450 2D6): > 10 µM
- IC50 [15]: 0.00138 µM
- CL/F [22]: 20 mL/min/kg
- IC50 [1]: 0.00018 µM
- T/C (NCI-H1975 [23]): 15.6%
- microsomal CLint at 1 µM [12]: 95 µL/min/mg
- AUC(0-inf) [24]: 16.6 µM·h

Compound: CCOc1cc2ncnc(Nc3ccc(Oc4ccc(C)nc4)c(Cl)c3)c2cc1NC(=O)/C(F)=C\CN1CCCCC1
- IC50 (A-431): 24.8 µM
- IC50 [1]: 0.0392 µM
- IC50 (NCI-H1975 [2]): 6.42 µM

Compound: COc1cc(N)c(Cl)cc1C(=O)NC1CCN(CCCOc2ccc(F)cc2)CC1OC (centres undefined) [CISAPRIDE]
- inhibition at 1 µM (hERG (KCNH2) [13]): 92.4%
- inhibition at 0.1 µM (hERG (KCNH2) [25]): 65.5%

Compound: COc1cc2ncnc(Nc3cccc(Br)c3)c2cc1NC(=O)/C(F)=C/CN(C)C
- IC50 [16]: 0.0083 µM
- IC50 (A-431): 2.1 µM
- IC50 [1]: 0.0026 µM
- IC50 (NCI-H1975 [2]): 3.3 µM
